Assay results reported in ChEMBL document CHEMBL4020842, “Discovery of N1-(4-((7-Cyclopentyl-6-(dimethylcarbamoyl)-7 H-pyrrolo[2,3- d]pyrimidin-2-yl)amino)phenyl)- N8-hydroxyoctanediamide as a Novel Inhibitor Targeting Cyclin-dependent Kinase 4/9 (CDK4/9) and Histone Deacetlyase1 (HDAC1) against Malignant Cancer” (J Med Chem, 2018).
Calls of active or inactive are those of the source. No cut-off for these calls is given here.

How the values were obtained:
[1] = system: A549; assay: Downregulation of Cyclin-D1 protein expression in human A549 cells after 48 hrs by Western blot method; format: functional, cell-based
How it was run: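 Treated cells were lysed and CDK4 and cyclin D1 protein levels were assessed by Western blot.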

[2] = system: A549; assay: Cell cycle arrest in human A549 cells assessed as accumulation at G2 phase at 2.5 to 10 uM after 24 hrs by propidium iodide staining based flow cytometry; format: functional
How it was run: (§1)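 Cells were exposed for 24 h to a range of concentrations (625 nM, 2.5 and 10 µM), with DMSO vehicle as control. They were then stained with propidium iodide and analysed by flow cytometry to obtain the percentages of cells in G0/G1, S and G2 phases.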

[3] = system: A549; assay: Induction of apoptosis in human A549 cells assessed as early apoptotic cells at 5 uM after 48 hrs by annexin V-FITC/propidium iodide staining based flow cytometry (reference value: 0.41%); format: functional
[4] = system: HepG2; assay: Induction of apoptosis in human HepG2 cells assessed as live cells at 1 uM after 48 hrs by annexin V-FITC/propidium iodide staining based flow cytometry (reference value: 96.7%); format: functional
[5] = target: Cyclin-dependent kinase 5/CDK5 activator 1 (Homo sapiens) (UniProt Q00535+Q15078); assay: Inhibition of recombinant human full length N-terminal 6His-tagged CDK5/N-terminal GST-tagged p25 co-expressed in baculovirus infected sf21 cells at 1 uM using histone H1 substrate in presence of [gamma33P]ATP after 10 mins by scintillation counting method relative to control
Sequence of Cyclin-dependent kinase 5/CDK5 activator 1 (Homo sapiens) (Q00535 whole entry): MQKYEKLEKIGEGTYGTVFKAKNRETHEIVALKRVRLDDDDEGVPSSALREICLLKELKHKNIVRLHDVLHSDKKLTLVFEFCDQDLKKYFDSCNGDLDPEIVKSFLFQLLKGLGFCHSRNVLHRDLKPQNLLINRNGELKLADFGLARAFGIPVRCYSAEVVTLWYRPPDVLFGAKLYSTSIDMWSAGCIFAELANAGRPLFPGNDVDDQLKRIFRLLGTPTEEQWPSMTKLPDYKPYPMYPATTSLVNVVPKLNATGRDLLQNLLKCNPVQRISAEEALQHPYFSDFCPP
Sequence of Cyclin-dependent kinase 5/CDK5 activator 1 (Homo sapiens) (Q15078 99-307 partner limits assumed): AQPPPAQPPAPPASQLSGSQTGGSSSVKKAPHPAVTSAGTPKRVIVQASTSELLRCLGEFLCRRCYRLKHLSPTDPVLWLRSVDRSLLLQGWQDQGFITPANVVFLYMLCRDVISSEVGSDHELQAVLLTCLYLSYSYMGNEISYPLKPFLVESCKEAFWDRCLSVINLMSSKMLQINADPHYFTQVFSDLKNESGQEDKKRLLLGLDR

[6] = target: CDK3/Cyclin E (Homo sapiens) (UniProt P24864+Q00526); assay: Inhibition of recombinant human full length C-terminal 6His-tagged CDK3/N-terminal GST-tagged Cyclin-E co-expressed in baculovirus infected sf21 cells at 1 uM relative to control
Sequence of CDK3/Cyclin E (Homo sapiens) (P24864 whole entry, looked up): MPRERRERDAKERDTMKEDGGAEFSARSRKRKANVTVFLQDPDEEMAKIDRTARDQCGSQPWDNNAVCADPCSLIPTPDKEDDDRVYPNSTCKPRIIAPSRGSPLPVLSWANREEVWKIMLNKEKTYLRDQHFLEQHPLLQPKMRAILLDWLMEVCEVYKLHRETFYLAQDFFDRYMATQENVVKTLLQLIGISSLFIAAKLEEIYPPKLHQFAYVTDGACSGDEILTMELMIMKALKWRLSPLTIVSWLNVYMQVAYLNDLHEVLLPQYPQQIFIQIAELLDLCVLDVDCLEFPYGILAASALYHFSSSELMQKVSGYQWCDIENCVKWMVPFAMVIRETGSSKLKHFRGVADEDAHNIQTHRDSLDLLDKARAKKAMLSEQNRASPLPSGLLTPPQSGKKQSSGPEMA
Sequence of CDK3/Cyclin E (Homo sapiens) (Q00526 whole entry, looked up): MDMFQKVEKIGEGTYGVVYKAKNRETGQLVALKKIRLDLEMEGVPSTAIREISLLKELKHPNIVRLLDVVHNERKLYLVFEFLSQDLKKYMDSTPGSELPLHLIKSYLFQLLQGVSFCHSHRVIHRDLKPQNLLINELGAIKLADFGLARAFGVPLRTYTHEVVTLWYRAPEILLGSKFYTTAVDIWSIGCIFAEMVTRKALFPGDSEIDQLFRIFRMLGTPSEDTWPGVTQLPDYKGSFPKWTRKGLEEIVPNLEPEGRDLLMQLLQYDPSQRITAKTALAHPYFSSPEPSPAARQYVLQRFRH

[7] = Clearance in Sprague-Dawley rat at 20 mg/kg, ip administered as single dose by HPLC analysis; format: ADME, organism-based; details: in vivo
[8] = system: Mus musculus; assay: Downregulation of phosphorylated Rb level in tumor of Balb/c mouse implanted with mouse Fluc-labeled 4T1 cells at 90 to 130 mg/kg, po administered via gavage daily for 18 days by immunohistochemical analysis; format: functional, organism-based
How it was run: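 4T1 cells were labeled with firefly luciferase by lentiviral transduction and implanted orthotopically into the mammary fat pads of 6−8-week-old female BALB/c mice. Dosing by oral gavage began once tumors averaged 100 mm3, at 90 and 130 mg/kg. p-Rb in tumors was assessed by immunohistochemistry.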

[9] = target: CDK9/cyclin T1 (Homo sapiens) (UniProt O60563+P50750); assay: Inhibition of recombinant human full length C-terminal 6His-tagged CDK9/Cyclin-T1 co-expressed in baculovirus infected sf21 cells at 1 uM using PDKtide substrate in presence of [gamma33P]ATP after 10 mins by scintillation counting method relative to control
[10] = system: A549; assay: Downregulation of CDK4 protein expression in human A549 cells after 48 hrs by Western blot method; format: functional, cell-based
[11] = target: Serine/threonine-protein kinase TAO2 (Homo sapiens, UniProt Q9UL54); assay: Inhibition of recombinant human N-terminal His6-tagged TAO2 expressed in sf21 cells
Sequence of Serine/threonine-protein kinase TAO2 (Q9UL54 whole entry): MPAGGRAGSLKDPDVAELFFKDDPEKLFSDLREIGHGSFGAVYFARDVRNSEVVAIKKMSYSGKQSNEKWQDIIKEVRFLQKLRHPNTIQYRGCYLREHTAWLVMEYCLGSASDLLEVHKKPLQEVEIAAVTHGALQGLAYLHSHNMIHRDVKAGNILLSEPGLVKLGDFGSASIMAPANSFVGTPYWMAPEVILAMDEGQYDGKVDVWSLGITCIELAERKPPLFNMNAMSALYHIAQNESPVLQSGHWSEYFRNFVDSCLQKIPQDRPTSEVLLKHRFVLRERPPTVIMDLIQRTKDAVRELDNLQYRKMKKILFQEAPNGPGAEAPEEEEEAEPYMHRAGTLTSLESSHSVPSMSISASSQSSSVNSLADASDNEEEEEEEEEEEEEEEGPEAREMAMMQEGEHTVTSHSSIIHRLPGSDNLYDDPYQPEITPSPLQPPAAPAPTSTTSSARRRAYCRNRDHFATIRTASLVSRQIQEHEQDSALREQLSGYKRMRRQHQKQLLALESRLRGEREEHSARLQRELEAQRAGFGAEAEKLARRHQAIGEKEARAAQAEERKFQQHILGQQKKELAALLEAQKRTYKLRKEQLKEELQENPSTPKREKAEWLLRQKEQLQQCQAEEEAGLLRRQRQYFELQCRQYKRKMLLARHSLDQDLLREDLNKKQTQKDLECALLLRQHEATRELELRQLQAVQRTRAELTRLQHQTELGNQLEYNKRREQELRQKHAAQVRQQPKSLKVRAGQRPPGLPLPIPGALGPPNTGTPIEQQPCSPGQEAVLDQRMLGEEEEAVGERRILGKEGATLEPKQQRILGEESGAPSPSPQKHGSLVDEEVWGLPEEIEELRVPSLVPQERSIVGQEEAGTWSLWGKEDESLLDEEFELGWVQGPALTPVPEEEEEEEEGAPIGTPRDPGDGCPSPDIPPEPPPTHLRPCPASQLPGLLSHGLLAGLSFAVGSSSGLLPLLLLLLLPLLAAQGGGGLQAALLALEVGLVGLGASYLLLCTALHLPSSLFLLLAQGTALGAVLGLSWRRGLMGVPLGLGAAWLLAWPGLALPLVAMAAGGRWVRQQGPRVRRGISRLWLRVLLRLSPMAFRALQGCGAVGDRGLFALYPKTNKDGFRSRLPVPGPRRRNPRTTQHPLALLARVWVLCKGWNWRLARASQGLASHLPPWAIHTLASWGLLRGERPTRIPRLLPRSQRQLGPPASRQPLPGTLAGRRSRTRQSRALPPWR

[12] = Half life in Sprague-Dawley rat at 20 mg/kg, iv administered as single dose by HPLC analysis; format: ADME, organism-based; details: in vivo
[13] = system: HepG2; assay: Cytotoxicity against human HepG2 cells assessed as reduction in cell viability after 72 hrs by CCK8 assay; format: functional, cell-based; details: HepG2, 72 h
[14] = system: NCI-H460; assay: Induction of apoptosis in human NCI-H460 cells assessed as necrotic cells at 10 uM after 48 hrs by annexin V-FITC/propidium iodide staining based flow cytometry (reference value: 1.34%); format: functional
[15] = target: T1, Histone deacetylase 1 (Homo sapiens, UniProt Q13547); assay: Inhibition of HDAC1 in human T47D cells assessed as increase in acetylated-histone H3 level at 1 to 5 uM after 48 hrs by Western blot method; format: cell-based
T1 sequence (Q13547 whole entry): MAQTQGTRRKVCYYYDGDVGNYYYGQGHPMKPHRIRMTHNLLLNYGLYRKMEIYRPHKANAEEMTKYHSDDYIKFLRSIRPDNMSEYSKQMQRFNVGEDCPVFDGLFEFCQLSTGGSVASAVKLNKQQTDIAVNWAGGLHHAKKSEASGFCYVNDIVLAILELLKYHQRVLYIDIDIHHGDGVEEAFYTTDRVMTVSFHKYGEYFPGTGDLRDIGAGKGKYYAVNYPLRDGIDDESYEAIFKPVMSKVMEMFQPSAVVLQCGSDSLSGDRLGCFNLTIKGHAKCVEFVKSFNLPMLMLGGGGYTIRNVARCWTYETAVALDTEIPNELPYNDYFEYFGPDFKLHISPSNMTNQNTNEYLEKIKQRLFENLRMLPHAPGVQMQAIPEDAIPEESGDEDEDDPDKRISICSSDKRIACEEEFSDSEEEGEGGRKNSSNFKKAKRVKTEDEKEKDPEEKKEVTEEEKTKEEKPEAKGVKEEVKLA

[16] = system: T47D; assay: Induction of apoptosis in human T47D cells assessed as necrotic cells at 1 uM after 48 hrs by annexin V-FITC/propidium iodide staining based flow cytometry (reference value: 0.8%); format: functional
[17] = AUC (0 to infinity) in Sprague-Dawley rat at 20 mg/kg, po administered as single dose by HPLC analysis; format: ADME, organism-based; design: dose 20 mg/kg, time infinity, route oral; details: in vivo
[18] = Clearance in Sprague-Dawley rat at 20 mg/kg, po administered as single dose by HPLC analysis; format: ADME, organism-based; details: in vivo
[19] = system: HepG2; assay: Induction of apoptosis in human HepG2 cells after 48 hrs by annexin V-FITC/propidium iodide staining based flow cytometry; format: functional, cell-based
[20] = target: CDK9/cyclin T1 (Homo sapiens, UniProt P50750); assay: Inhibition of recombinant human full length C-terminal 6His-tagged CDK9/Cyclin-T1 co-expressed in baculovirus infected sf21 cells using PDKtide substrate in presence of [gamma33P]ATP after 10 mins by scintillation counting method
Sequence of CDK9/cyclin T1 (O60563 whole entry): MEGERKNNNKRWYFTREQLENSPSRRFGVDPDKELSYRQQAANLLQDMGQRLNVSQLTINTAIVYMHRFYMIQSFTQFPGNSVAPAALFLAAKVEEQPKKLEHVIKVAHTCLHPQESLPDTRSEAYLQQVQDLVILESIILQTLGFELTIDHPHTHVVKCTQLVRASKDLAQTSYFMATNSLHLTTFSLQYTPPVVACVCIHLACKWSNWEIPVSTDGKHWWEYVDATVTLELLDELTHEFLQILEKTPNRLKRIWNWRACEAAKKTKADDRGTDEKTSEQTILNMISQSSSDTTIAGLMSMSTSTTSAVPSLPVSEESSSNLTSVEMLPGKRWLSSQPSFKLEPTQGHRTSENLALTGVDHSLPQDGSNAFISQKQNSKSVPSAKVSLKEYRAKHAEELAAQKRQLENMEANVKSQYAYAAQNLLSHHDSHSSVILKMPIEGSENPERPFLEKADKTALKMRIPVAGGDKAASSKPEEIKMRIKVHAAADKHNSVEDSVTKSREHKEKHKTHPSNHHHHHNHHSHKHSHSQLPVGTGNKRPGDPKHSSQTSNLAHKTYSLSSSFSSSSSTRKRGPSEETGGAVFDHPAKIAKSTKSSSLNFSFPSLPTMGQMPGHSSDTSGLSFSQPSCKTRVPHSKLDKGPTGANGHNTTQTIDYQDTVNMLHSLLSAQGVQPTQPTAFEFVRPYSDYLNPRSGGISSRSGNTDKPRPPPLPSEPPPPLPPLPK
Sequence of CDK9/cyclin T1 (P50750 whole entry): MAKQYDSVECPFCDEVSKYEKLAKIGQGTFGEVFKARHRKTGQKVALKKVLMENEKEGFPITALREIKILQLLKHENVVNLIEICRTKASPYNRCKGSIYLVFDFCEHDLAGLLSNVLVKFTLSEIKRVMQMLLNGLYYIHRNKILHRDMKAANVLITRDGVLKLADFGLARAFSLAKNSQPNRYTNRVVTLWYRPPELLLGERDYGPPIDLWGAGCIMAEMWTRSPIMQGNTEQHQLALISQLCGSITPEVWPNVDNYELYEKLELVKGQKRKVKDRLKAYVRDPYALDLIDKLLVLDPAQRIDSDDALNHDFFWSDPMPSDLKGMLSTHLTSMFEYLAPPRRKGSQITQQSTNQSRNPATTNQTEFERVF

[21] = target: T1, Histone deacetylase 1; assay: Inhibition of HDAC1 in human T47D cells assessed as increase in p53 phosphorylation at Ser15 residue at 1 to 5 uM after 48 hrs by Western blot method; format: cell-based
[22] = Cmax in Sprague-Dawley rat at 20 mg/kg, ip administered as single dose by HPLC analysis; format: ADME, organism-based; design: dose 20 mg/kg, route intraperitoneal; details: in vivo
[23] = system: Mus musculus; assay: Toxicity in Balb/c mouse assessed as weight loss at 45 to 130 mg/kg, ip for 16 consecutive days; format: organism-based; details: in vivo
[24] = system: HepG2; assay: Induction of apoptosis in human HepG2 cells assessed as necrotic cells at 1 uM after 48 hrs by annexin V-FITC/propidium iodide staining based flow cytometry (reference value: 2.32%); format: functional
[25] = target: T1, Histone deacetylase 1; assay: Inhibition of HDAC1 in human NCI-H460 cells assessed as increase in p53 phosphorylation at Ser15 residue at 1 to 5 uM after 48 hrs by Western blot method; format: cell-based
[26] = system: Hep 3B2; assay: Induction of apoptosis in human Hep3B cells assessed as live cells at 1 uM after 48 hrs by annexin V-FITC/propidium iodide staining based flow cytometry (reference value: 97.9%); format: functional
[27] = system: HepG2; assay: Cell cycle arrest in human HepG2 cells assessed as accumulation at G2 phase at 2.5 to 10 uM after 24 hrs by propidium iodide staining based flow cytometry; format: functional; how it was run: as §1
[28] = system: 4T1; assay: Antitumor activity against mouse Fluc-labeled 4T1 cells implanted in Balb/c mouse assessed as tumor growth inhibition at 90 mg/kg, ip administered daily for 18 days measured after 8 to 25 days by bioluminescence assay relative to control; format: functional; details: 4T1, ip, read-out: TGI
How it was run: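 Luciferase (Fluc) reporter introduced into 4T1 cells by lentiviral transduction. Cells implanted orthotopically into mammary fat pads of female BALB/c mice aged 6–8 weeks. Once tumours averaged 100 mm3, dosing was daily by IP injection. Bioluminescence imaging was done at days 8 and 25 to reflect viable tumour cell number. Tumour weight was recorded at study end.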

[29] = system: Hep 3B2; assay: Induction of apoptosis in human Hep3B cells assessed as early apoptotic cells at 5 uM after 48 hrs by annexin V-FITC/propidium iodide staining based flow cytometry (reference value: 1.91%); format: functional
[30] = target: CDK4/CDK9 (Homo sapiens) (UniProt P11802+P50750); assay: Inhibition of CDK4/CDK9 in human NCI-H460 cells assessed as reduction in Rb phosphorylation at Ser807/811 residues at 1 uM after 48 hrs by Western blot method; format: cell-based
Sequence of CDK4/CDK9 (Homo sapiens) (P11802 whole entry, looked up): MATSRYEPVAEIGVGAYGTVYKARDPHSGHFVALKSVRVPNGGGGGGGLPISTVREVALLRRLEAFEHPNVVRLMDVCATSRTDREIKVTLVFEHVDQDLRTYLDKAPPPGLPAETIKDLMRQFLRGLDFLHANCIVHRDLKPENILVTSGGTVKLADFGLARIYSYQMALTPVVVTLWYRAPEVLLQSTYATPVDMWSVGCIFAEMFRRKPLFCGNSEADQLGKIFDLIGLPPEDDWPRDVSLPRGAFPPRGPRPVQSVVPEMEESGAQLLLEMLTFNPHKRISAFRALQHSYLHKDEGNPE
Sequence of CDK4/CDK9 (Homo sapiens) (P50750 whole entry, looked up): as the sequence (P50750 whole entry) above

- inhibition [5]: 78%
- inhibition [6]: 68%
- CL/F [7]: 210 mL/min/kg
- inhibition [9]: 97%
- IC50 [11]: 84 nM
- half-life [12]: 10.8 h
- inhibition [15]: Active
- AUC(0-inf) [17]: 1130 ng·h/mL
- CL/F [18]: 344 mL/min/kg
- IC50 [20]: 9 nM
- inhibition [21]: Active
- Cmax [22]: 360 ng/mL
- inhibition [25]: Active
- inhibition [30]: Active
Structure (SMILES): CN(C)C(=O)c1cc2cnc(Nc3ccc(NC(=O)CCCCCCC(=O)NO)cc3)nc2n1C1CCCC1
- Activity [1]: Dose-dependent effect
- Activity [2]: Active
- Activity [3]: 2.41%
- Activity [4]: 87.4%
- Activity [8]: Active
- Activity [10]: Dose-dependent effect
- IC50 [13]: 3370 nM
- Activity [14]: 5.58%
- Activity [16]: 6.7%
- Activity [19]: Dose-dependent effect
- Activity [23]: Non-Toxic
- Activity [24]: 3.95%
- Activity [26]: 85.8%
- Activity [27]: Active
- inhibition in vivo at 90 mg/kg [28]: 78.4%
- Activity [29]: 6.52%
